Assay results gathered from unrelated publications.
Compare with care: the assays were run in different laboratories.

SMILES | cell line | test | setting | IC50
COc1cc2c3c(n(CCCn4ccnc4)c(=O)c2cc1OC)-c1nc2c(cc1C3=O)OCO2 | HL-60 | cell growth or viability, MTS | 72 h | > 2 µM
COc1cc(NC(=O)c2ccccn2)ccc1S(N)(=O)=O | RAW264.7 | cell growth or viability, MTT | 48 h | > 100 µM
CC1(C)CCC(CN2CCN(c3ccc(C(=O)NS(=O)(=O)c4ccc(NCC5CCOCC5)c([N+](=O)[O-])c4)c(Oc4cnc5[nH]ccc5c4)c3)CC2)=C(c2ccc(Cl)cc2)C1 | HL-60 | cell growth or viability, ATP luminescence | 48 h | 3.04 µM
COc1cc2c(NC3CCN(CCCC(=O)NCCCCCCCCCCCC(=O)N[C@H](C(=O)N4C[C@H](O)C[C@H]4C(=O)NCc4ccc(-c5scnc5C)cc4)C(C)(C)C)CC3)nc(N3CCC(F)(F)CC3)nc2cc1OCCCN1CCCC1 | 22Rv1 | cell growth or viability, CCK-8 | 7 days | 4.1 µM
COc1cc(NC(=O)C2=C(C)NC(C)=C(C(=O)Nc3cc(OC)c(Cl)cc3OC)C2c2ccc(O)cc2)c(OC)cc1Cl | Vero | cell growth or viability, MTT | – | 51.8 µM
CC(C)c1ccccc1[C@@H]1CCCN1C1CC2(CCN(c3ccc(C(=O)NS(=O)(=O)c4ccc(NC[C@H]5CC[C@](C)(O)CC5)c([N+](=O)[O-])c4)c(Oc4cnc5[nH]ccc5c4)c3)CC2)C1 | Maver1 | cell growth or viability, ATP luminescence | 48 h | 0.00096 µM
C=C(F)C(=O)N1CCN(c2nc(OC[C@@H]3CCCN3C)nc3c2CCN(c2cccc4cccc(Cl)c24)C3)C[C@@H]1CC#N | OV56 | cell growth or viability, ATP luminescence | 3D culture | > 1 µM
COc1cccc2c1C(=O)c1c(O)c3c(c(O)c1C2=O)C[C@@](O)(C(=O)CO)C[C@@H]3O[C@H]1C[C@H](N)[C@H](O)[C@H](C)O1 | NCI-H1299 | cell growth or viability, MTT | 72 h | 0.77 µM
C#CCOc1ccc(/C=C/c2cc(OC)cc(OC)c2-c2cnnn2C(=O)NCC)cc1 | RAW264.7 | NO release, inhibitor, Griess | 24 h, LPS-stimulated | 10.6 µM
COc1ccc(NC(=O)C2=C(C)NC(C)=C(C(=O)Nc3ccc(OC)cc3OC)C2c2cccc(Cl)c2)c(OC)c1 | Vero | cell growth or viability, MTT | – | 67.5 µM
COc1cc(NC(=O)c2ccco2)ccc1S(N)(=O)=O | RAW264.7 | cell growth or viability, MTT | 48 h | > 100 µM
C#CCOc1ccc(/C=C/c2cc(OC)cc(OC)c2-c2cnnn2C(=O)NCCC)cc1 | RAW264.7 | NO release, inhibitor, Griess | 24 h, LPS-stimulated | 0.7 µM
CCOc1ccc(C(=O)Nc2ccc(S(N)(=O)=O)c(OC)c2)cc1 | RAW264.7 | cell growth or viability, MTT | 48 h | > 100 µM
CCCOc1ccc(/C=C/c2cc(OC)cc(OC)c2-c2cnnn2C(=O)NCCc2ccccc2)cc1 | RAW264.7 | NO release, inhibitor, Griess | 24 h, LPS-stimulated | 10.6 µM
COc1cc2c3c(n(CCCNCCO)c(=O)c2cc1OC)-c1nc2c(cc1C3=O)OCO2 | HL-60 | cell growth or viability, MTS | 72 h | 0.29 µM
CC#CCOc1ccc(/C=C/c2cc(OC)cc(OC)c2-c2cnnn2C(=O)NCCc2ccccc2)cc1 | RAW264.7 | NO release, inhibitor, Griess | 24 h, LPS-stimulated | 6.1 µM
CCNCCCn1c2c(c3cc(OC)c(OC)cc3c1=O)C(=O)c1cc3c(nc1-2)OCO3 | HL-60 | cell growth or viability, MTS | 72 h | 0.27 µM
